In ChEMBL document CHEMBL4316597, “Design, Synthesis, and Biological Evaluation of Itaconic Acid Derivatives as Potential Anti-Influenza Agents” (J Med Chem, 2019) one finds selectivity ratio data, which are given here for one molecule.

Molecules are shown by their SMILES.

Holding throughout (assay type): toxicity
Common to all, as to details: dog, read-out: Ratio CC50/EC50

A short description of series [1]: Selectivity ratio of CC50 for MDCK cells to EC50 for Influenza A virus A/TW/03384/13. The method, boiled down:
(§1)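 MDCK cells (2 × 10^4/well, E10, 16–24 h) infected at nine-fold TCID50 with compound for 72 h, 37 °C, 5% CO2. Cells were fixed in 4% paraformaldehyde and stained with crystal violet; EC50 is from Reed–Muench. For CC50, cells had compound alone for 72 h, then MTT 3 h, DMSO, A570, Reed–Muench. SI = CC50/EC50; three independent experiments.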

Series [2] can be described thus: Selectivity ratio of CC50 for MDCK cells to EC50 for Influenza A virus A/TW/01061/14. An outline of the steps:
as §1

The nature of series [3]: Selectivity ratio of CC50 for MDCK cells to EC50 for Influenza A virus A/TW/3446/02 (H3N2). The method, boiled down: as §1

As to `C=C(CC(=O)Nc1ccc(F)cc1F)C(=O)Nc1ccc(F)cc1F`, the selectivity ratio in series [1] came out at 23; in series [2], 21; in series [3], 18.
